Converted amounts (≈) assume the structure as drawn.
Tests used:
[1] = Clearance in human liver microsomes at 1 umol/L by HPLC analysis; type: ADME; conditions: read-out: CLH
Outline: (§1)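 Hepatic microsomes at 0.2 mg protein/mL in 50 mmol/L potassium phosphate, pH 7.4, with test compound at 1 µmol/L, incubated at 37 °C. Started by adding an NADPH-generating system (MgCl₂, glucose-6-phosphate, β-NADP⁺, G6P dehydrogenase). Stopped with an equal volume of acetonitrile. Parent compound loss measured by HPLC-UV or LC/MS/MS.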

[2] = Kinetic solubility of the compound in second fluid of disintegration test of Japanese pharmacopoeia containing bile acid at pH 6.8 by HPLC analysis; type: physicochemical; conditions: read-out: Kinetic_solubility
Outline: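 Kinetic solubility in JP second disintegration fluid with bile acid. Compound DMSO solutions added in small volumes to the aqueous buffer and incubated. Precipitate removed by filter-plate filtration, and dissolved compound in the filtrate quantified by HPLC.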

[3] = Clearance in mouse liver microsomes at 1 umol/L by HPLC analysis; type: ADME, Microsome; conditions: read-out: CLH; outline: as §1

microsomal CLint at 1 µM [1] [µL/min/mg] | solubility kinetic [2] [µg/mL] | microsomal CLint at 1 µM [3] [µL/min/mg] | SMILES
11 | > 140 | 8 | Cc1ccc(C(=O)Nc2ccc(Oc3ccc4nc(NC(=O)C5CC5)cn4n3)c(F)c2)c(=O)n1-c1ccccc1
3 | 3.2 (≈ 6.1 µM) | 11 | O=C(Nc1ccc(Oc2ccc3nc(NC(=O)C4CC4)cn3n2)c(F)c1)c1cccn(-c2ccccc2)c1=O

Further lines, the compound ahead of its results:

SMILES | microsomal CLint at 1 µM [1] [µL/min/mg] | solubility kinetic [2] [µg/mL] | microsomal CLint at 1 µM [3] [µL/min/mg]
Cc1ccc(C(=O)Nc2ccc(Oc3ccc4nc(NC(=O)C5CC5)cn4c3)c(F)c2)c(=O)n1-c1ccccc1 | – | 92 (≈ 171 µM) | –
O=C(Nc1ccc(Oc2ccc3nc(NC(=O)C4CC4)cn3c2)c(F)c1)c1cccn(-c2ccccc2)c1=O | 5 | 4.7 (≈ 8.98 µM) | 15
Cc1ccc(C(=O)Nc2ccc(Oc3ccc4nc(NC(=O)C5CC5)cn4c3)c(F)c2)c(=O)n1-c1ccccc1.Cl | 6 | > 110 | 10
